Measured values as given in ChEMBL document CHEMBL4414574, “Structure-Based Discovery and Development of a Series of Potent and Selective Bromodomain and Extra-Terminal Protein Inhibitors” (J Med Chem, 2019).
Calls of active or inactive are those of the source. The rule behind the calls is not given here.

Tests used:
Peregrin (Homo sapiens) = Peregrin (Homo sapiens) (UniProt P55201); test: Binding affinity to human partial length BRPF1 (E627 to G740 residues) expressed in Escherichia coli BL21 cells assessed as residual binding level at 1 uM measured after 1 hr by quantitative PCR based BROMOscan assay relative to control
In short: (§1)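 A BROMOScan competition-binding panel of 32 bromodomains was run at a single 1 μM compound concentration. Results are primary-screen 'Percent Control', where lower values indicate stronger binding.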

[1] = Drug uptake in tumor of Balb/c nude mouse xenografted with human MV4-11 cells at 25 to 50 mg/kg, po measured after 8 hrs; assay type: ADME, organism-based, Neoplasm; conditions: in vivo
In short: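 MV4-11 xenografts in BALB/c nude mice given oral compound; drug concentrations in plasma and tumor tissue measured at 1 h and 8 h after dosing.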

[2] = biological target: Protein polybromo-1 (Homo sapiens) (UniProt Q86U86); test: Binding affinity to human partial length PB1 bromodomain 2 (S178 to E291 residues) expressed in Escherichia coli BL21 cells assessed as residual binding level at 1 uM measured after 1 hr by quantitative PCR based BROMOscan assay relative to control
In short: (§2)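 Bromodomain panel screen (32 bromodomains) run at 1 μM single concentration; primary binding reported as 'Percent Control', lower values meaning stronger interaction.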

BT-549 = test: Antiproliferative activity against human BT549 cells after 72 hrs by CCK8 or SRB assay; assay type: functional, cell-based
[3] = AUC (0 to t) in ICR mouse plasma at 50 mg/kg, po administered via gavage measured after 0.25 to 24 hrs by UPLC/MS analysis; assay type: ADME, organism-based; design: time lower 0.25 hr, dose 50 mg/kg, time upper 24 hr, route oral
In short: (§3)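 Male ICR mice were dosed orally in 1% DMSO/0.5% HPMC vehicle. Plasma (and brain, where stated) concentrations gave Tmax, Cmax, T1/2, AUC0-t and AUC0-inf.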

[4] = Tmax in ICR mouse plasma at 50 mg/kg, po administered via gavage measured after 0.25 to 24 hrs by UPLC/MS analysis; assay type: ADME, organism-based
In short: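 Male ICR mice dosed orally at 50 mg/kg in 1% DMSO/0.5% HPMC; drug measured in plasma and brain.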

[5] = Half life in ICR mouse brain at 50 mg/kg, po administered via gavage measured after 0.25 to 24 hrs by UPLC/MS analysis; assay type: ADME, organism-based
In short: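 Male ICR mice dosed orally in 1% DMSO/0.5% HPMC vehicle; plasma or brain drug levels used to derive Tmax, Cmax, AUC0-t, AUC0-inf and T1/2.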

[6] = biological target: Nucleosome-remodeling factor subunit BPTF (Homo sapiens) (UniProt Q12830); test: Binding affinity to human partial length FALZ (S2791 to H2911 residues) expressed in Escherichia coli BL21 cells assessed as residual binding level at 1 uM measured after 1 hr by quantitative PCR based BROMOscan assay relative to control; in short: as §1
[7] = AUC (0 to infinity) in ICR mouse plasma at 100 mg/kg, po administered via gavage measured after 0.25 to 24 hrs by UPLC/MS analysis; assay type: ADME, organism-based; design: dose 100 mg/kg, time infinity, route oral; in short: as §3
[8] = biological target: Bromodomain-containing protein 1 (Homo sapiens) (UniProt O95696); test: Binding affinity to human partial length BRD1 (E556 to A688 residues) expressed in Escherichia coli BL21 cells assessed as residual binding level at 1 uM measured after 1 hr by quantitative PCR based BROMOscan assay relative to control; in short: as §1
MV4-11 [9] = test: Induction of apoptosis in human MV4-11 cells assessed as decrease in full-length caspase-8 level at 10 to 1000 nM after 24 hrs by Western blot analysis; assay type: functional, cell-based
In short: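 MV4-11 cells exposed to compound at the indicated doses for 24 h; lysates probed by Western blotting for the target protein, with GAPDH as loading control.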

[10] = Bioavailability in dog at 1 mg/kg, iv; assay type: ADME, organism-based, Canis lupus familiaris; conditions: in vivo
[11] = AUC (0 to infinity) in dog plasma at 3 mg/kg, po; assay type: ADME, organism-based, Canis lupus familiaris; design: dose 3 mg/kg, route oral, time infinity
In short: (§4)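 Compound was given orally or intravenously in 1% DMSO/0.5% HPMC vehicle. Concentrations in plasma, or in brain where stated, gave Tmax, Cmax, T1/2, AUC0-t and AUC0-inf.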

SW-620 = test: Antiproliferative activity against human SW620 cells after 72 hrs by CCK8 or SRB assay; assay type: functional, cell-based
[12] = AUC (0 to infinity) in rat brain at 50 mg/kg, po; assay type: ADME, organism-based; design: dose 50 mg/kg, time infinity, route oral; in short: as §4
[13] = biological target: SWI/SNF-related matrix-associated actin-dependent regulator of chromatin subfamily A member 2 (Homo sapiens) (UniProt P51531); test: Binding affinity to human partial length SMARCA2 (S1377 to Q1486 residues) expressed in Escherichia coli BL21 cells assessed as residual binding level at 1 uM measured after 1 hr by quantitative PCR based BROMOscan assay relative to control; in short: as §2
[14] = AUC (0 to infinity) in rat plasma at 50 mg/kg, po; assay type: ADME, organism-based; design: dose 50 mg/kg, time infinity, route oral; in short: as §4
[15] = biological target: Histone acetyltransferase p300 (Homo sapiens) (UniProt Q09472); test: Inhibition of EP300 (unknown origin) at 1 uM
In short: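 Bromodomain binding panel (32 bromodomains) screened at 1 μM; primary binding read-out reported as percent of control, lower values meaning stronger binding.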

MV4-11 [16] = test: Antitumor activity against human MV4-11 cells xenografted in Balb/c nude mouse assessed as tumor growth inhibition at 50 mg/kg, po administered once daily and measured twice a week by caliper method relative to control; assay type: functional; conditions: MV4-11, po, read-out: TGI
[17] = Bioavailability in rat at 3 mg/kg, iv; assay type: ADME, organism-based; conditions: in vivo
Cytochrome P450 1A2 = biological target: T1, Cytochrome P450 1A2 (Homo sapiens, UniProt P05177); test: Time-dependent inhibition of CYP1A2 in human liver microsomes at 10 uM using phenacetin as substrate preincubated up to 30 mins followed by NADPH generating system addition and measured after 10 mins; assay type: ADME
T1 sequence (P05177 whole entry): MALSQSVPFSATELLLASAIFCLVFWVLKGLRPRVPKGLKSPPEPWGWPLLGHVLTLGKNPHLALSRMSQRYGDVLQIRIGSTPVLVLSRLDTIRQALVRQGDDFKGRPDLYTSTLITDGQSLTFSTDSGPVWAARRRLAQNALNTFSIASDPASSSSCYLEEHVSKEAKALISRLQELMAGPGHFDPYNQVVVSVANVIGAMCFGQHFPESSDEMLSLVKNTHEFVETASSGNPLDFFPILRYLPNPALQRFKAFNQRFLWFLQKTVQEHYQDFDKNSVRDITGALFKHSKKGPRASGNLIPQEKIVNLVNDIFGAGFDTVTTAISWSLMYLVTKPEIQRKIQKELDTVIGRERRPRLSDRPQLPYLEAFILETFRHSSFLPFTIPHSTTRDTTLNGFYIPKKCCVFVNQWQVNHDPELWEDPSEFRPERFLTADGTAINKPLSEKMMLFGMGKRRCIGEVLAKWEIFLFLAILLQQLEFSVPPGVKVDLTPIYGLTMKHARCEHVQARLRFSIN
In short: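 Human liver microsomes 0.2 mg/mL, 100 mM phosphate pH 7.4, 10 μM test compound, preincubated 0, 5, 10 and 30 min at 37 °C; then NADPH plus probe cocktail (5 μM midazolam, 50 μM testosterone, 5 μM dextromethorphan, 10 μM diclofenac, 50 μM phenacetin, 50 μM S-(+)-mephenytoin) added; 10 min reaction; kobs in units of 10^-4/min.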

Protein polybromo-1 (Homo sapiens), sequence (Q86U86 whole entry, the tested form may be a part): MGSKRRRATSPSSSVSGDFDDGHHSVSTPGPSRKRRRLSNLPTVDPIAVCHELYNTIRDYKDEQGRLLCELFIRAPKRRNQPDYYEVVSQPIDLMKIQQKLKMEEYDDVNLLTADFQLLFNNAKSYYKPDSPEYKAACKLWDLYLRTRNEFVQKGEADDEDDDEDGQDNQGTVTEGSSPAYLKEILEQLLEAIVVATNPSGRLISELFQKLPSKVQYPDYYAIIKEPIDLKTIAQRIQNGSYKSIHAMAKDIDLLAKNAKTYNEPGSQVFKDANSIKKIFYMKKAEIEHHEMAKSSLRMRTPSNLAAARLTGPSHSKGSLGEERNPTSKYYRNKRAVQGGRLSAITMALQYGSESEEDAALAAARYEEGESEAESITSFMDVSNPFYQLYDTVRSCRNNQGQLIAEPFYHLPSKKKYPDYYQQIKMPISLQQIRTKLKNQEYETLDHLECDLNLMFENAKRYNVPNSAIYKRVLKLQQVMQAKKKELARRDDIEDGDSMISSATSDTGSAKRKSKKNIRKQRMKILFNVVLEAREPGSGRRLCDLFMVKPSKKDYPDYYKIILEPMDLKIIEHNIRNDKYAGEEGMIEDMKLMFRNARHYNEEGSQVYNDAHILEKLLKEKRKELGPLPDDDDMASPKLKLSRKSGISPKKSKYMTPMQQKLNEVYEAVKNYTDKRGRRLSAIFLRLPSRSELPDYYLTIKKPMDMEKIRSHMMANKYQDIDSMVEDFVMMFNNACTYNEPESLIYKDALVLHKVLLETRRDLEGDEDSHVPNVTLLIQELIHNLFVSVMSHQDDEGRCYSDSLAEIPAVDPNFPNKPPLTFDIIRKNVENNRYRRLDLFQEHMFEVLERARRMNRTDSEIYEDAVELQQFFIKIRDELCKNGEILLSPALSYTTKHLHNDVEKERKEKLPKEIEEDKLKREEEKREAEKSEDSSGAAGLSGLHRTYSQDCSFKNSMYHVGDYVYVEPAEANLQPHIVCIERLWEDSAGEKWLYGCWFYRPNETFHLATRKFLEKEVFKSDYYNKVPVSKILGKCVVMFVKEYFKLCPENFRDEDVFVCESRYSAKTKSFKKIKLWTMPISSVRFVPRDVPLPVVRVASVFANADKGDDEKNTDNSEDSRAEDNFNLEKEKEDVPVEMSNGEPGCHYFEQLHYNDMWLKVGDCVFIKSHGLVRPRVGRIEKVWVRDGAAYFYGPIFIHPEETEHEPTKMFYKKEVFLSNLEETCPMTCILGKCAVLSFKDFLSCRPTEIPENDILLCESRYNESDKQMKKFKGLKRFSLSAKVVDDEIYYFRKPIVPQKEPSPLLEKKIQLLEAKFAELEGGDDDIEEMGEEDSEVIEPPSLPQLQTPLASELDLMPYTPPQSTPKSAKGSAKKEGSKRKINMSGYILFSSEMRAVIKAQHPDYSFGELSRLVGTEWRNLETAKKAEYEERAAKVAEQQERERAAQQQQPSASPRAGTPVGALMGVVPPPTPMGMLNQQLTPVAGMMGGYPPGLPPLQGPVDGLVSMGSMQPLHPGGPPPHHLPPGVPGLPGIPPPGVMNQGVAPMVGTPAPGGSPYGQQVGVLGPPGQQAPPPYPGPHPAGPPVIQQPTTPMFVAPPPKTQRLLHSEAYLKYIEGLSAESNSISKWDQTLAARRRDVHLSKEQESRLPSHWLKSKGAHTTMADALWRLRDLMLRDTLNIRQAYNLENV
Peregrin (Homo sapiens), sequence (P55201 whole entry, the tested form may be a part): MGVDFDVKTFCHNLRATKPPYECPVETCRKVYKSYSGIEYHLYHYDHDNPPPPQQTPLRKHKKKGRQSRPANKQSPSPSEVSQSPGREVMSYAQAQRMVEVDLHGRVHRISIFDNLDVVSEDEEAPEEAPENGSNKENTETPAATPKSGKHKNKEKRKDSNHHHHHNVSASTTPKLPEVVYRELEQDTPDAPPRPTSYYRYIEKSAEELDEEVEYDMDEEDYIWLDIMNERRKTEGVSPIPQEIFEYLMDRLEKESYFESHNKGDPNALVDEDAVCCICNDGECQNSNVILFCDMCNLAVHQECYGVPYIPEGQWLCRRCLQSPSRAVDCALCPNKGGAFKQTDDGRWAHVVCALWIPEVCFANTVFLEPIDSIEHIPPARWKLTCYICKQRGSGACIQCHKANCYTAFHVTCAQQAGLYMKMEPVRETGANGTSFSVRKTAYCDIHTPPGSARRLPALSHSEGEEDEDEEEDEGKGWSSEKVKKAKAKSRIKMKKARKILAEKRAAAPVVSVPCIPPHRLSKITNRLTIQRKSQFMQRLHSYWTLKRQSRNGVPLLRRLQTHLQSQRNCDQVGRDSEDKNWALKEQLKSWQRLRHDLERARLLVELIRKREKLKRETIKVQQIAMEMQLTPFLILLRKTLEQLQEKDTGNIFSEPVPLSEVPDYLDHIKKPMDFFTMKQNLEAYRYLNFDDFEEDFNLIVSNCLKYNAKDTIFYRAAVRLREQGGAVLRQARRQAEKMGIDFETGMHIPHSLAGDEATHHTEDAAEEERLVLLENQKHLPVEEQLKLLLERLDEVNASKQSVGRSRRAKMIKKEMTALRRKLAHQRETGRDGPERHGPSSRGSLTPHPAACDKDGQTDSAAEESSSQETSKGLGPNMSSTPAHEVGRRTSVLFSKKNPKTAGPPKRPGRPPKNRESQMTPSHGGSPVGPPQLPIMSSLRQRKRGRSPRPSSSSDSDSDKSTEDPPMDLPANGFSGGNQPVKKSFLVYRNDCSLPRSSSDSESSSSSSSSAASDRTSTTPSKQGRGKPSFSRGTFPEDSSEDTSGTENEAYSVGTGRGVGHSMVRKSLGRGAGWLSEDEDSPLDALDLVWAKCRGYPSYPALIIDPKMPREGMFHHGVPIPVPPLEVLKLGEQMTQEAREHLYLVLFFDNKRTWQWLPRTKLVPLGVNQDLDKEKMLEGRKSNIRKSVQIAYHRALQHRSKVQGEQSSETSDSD
SWI/SNF-related matrix-associated actin-dependent regulator of chromatin subfamily A member 2 (Homo sapiens), sequence (P51531 whole entry, the tested form may be a part): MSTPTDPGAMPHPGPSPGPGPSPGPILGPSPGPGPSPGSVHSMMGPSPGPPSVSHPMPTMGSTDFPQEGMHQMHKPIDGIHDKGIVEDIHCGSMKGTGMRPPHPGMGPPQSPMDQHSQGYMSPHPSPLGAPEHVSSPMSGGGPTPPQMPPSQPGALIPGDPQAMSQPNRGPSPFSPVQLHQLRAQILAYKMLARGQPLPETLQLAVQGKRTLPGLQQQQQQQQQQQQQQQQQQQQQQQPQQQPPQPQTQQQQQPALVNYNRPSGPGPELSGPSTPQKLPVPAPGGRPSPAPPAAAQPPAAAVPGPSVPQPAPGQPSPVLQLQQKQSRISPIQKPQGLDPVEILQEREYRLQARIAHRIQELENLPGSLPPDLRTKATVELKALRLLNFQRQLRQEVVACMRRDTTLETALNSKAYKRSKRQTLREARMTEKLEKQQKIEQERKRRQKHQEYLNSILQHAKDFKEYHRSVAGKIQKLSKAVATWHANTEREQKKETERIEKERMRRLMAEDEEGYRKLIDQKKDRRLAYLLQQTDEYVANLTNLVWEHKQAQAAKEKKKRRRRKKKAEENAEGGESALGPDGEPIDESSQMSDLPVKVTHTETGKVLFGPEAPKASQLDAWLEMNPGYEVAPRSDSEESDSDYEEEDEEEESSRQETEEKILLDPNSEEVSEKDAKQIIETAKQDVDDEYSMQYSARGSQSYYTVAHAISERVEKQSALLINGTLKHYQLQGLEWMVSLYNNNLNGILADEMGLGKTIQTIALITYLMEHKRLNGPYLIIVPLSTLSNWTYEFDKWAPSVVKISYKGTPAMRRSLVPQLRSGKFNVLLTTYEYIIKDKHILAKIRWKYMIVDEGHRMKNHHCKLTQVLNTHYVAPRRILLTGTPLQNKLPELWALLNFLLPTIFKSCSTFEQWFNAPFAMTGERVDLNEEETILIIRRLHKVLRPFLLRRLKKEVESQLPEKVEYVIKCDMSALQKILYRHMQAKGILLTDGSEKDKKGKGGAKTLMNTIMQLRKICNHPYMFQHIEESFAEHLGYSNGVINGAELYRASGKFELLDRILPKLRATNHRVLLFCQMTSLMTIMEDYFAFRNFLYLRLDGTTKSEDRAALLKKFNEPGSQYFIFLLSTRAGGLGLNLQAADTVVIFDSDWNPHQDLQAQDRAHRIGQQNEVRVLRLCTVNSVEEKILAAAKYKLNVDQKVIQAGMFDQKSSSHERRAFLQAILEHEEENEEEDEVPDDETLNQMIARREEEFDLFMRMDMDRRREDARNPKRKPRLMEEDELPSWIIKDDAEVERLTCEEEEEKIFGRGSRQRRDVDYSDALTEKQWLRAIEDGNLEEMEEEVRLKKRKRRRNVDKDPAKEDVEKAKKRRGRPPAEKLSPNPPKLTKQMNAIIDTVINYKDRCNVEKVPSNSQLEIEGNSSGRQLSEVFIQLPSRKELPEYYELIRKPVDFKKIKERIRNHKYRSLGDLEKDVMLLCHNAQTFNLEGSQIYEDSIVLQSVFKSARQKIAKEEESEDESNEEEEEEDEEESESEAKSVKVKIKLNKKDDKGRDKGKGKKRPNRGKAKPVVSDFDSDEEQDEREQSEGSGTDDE

SMILES: Cc1ccc(-n2nc(C(=O)N3C[C@@H](C)N[C@@H](C)C3)nc2-c2ccc3c(c2)N(C2CCCC2)[C@H](C)C(=O)N3C)cc1
- Activity (Peregrin (Homo sapiens)): 70 to 100%
- Drug uptake [1]: Active
- Activity [2]: 70 to 100%
- Activity (BT-549): Active
- AUC(0-t) [3]: 16700 ng·h/mL
- Tmax [4]: 1 h
- half-life [5]: 3 h
- Activity [6]: 70 to 100%
- AUC(0-inf) [7]: 82400 ng·h/mL
- Activity [8]: 50 to 70%
- Activity (MV4-11 [9]): Active
- bioavailability [10]: 34.3%
- AUC(0-inf) [11]: 798 ng·h/mL
- Activity (SW-620): Active
- AUC(0-inf) [12]: 399 ng·h/mL
- Activity [13]: 70 to 100%
- AUC(0-inf) [14]: 4310 ng·h/mL
- inhibition [15]: inactive
- inhibition in vivo at 50 mg/kg (MV4-11 [16]): 95.6%
- bioavailability [17]: 18.2%
- TDI (Cytochrome P450 1A2): Not Active
